Assay results published in ChEMBL document CHEMBL2331363, “Synthesis of a 2,4,6-trisubstituted 5-cyano-pyrimidine library and evaluation of its immunosuppressive activity in a Mixed Lymphocyte Reaction assay” (Bioorg Med Chem, 2013).
pIC50: −log10 of the molar value.

How the values were obtained:
[1] = Growth inhibition of human Jurkat T cells at 10 uM after 48 hrs by WST1 assay; type: cell-based
Procedure, shortened: (§1)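 Jurkat T cells were seeded at 5.10⁴ cells per well and exposed to serial compound dilutions for 48 h at 37 °C and 5% CO₂. Part of the medium was removed, WST-1 tetrazolium salt was added, and cells were incubated further. Absorbance was read at 450 nm. Results are % cytotoxicity at each concentration, with CC₅₀ calculated.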

[2] = Cytotoxicity against human Jurkat T cells after 48 hrs by WST1 assay; type: cell-based; procedure, shortened: as §1
[3] = Immunosuppressive activity in human RPMI1788 cells cocultured with human PBMC assessed as inhibition of [3H]thymidine incorporation incubated for 6 days prior to [3H]thymidine addition measured after 18 hrs by liquid scintillation counting; type: functional, cell-based; details: RPMI-1788
Procedure, shortened: (§2)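 Effector PBMCs from heparinized healthy-donor blood were isolated over Lymphoprep and held at 1.2 × 10⁶ cells/mL in RPMI-1640 with 10% heat-inactivated FCS. Mitomycin-treated stimulator cells were at 0.45 × 10⁶ cells/mL. Cells were mixed with diluted compound and cultured at 37 °C, 5% CO₂. (methyl-³H)thymidine was added for the final 18 h, and filter-harvested cpm were counted by scintillation. Compounds were screened at one concentration, then dose-response IC₅₀ was determined. Values are means of two independent experiments.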

[4] = Immunosuppressive activity in human RPMI1788 cells cocultured with human PBMC assessed as inhibition of [3H]thymidine incorporation at 10 uM incubated for 6 days prior to [3H]thymidine addition measured after 18 hrs by liquid scintillation counting; type: functional; details: RPMI-1788; procedure, shortened: as §2

SMILES	inhibition at 48 h, 10 µM [1] [%]	CC50 at 48 h [2] [µM]	pIC50 [3]	inhibition at 10 µM [4] [%]
COc1ccc(-c2nc(SCc3ccccc3)nc(NCc3cccs3)c2C#N)cc1	13	> 10	5.30	65
COc1ccc(-c2nc(SCc3ccccc3)nc(N3CCC(c4ccccc4)CC3)c2C#N)cc1	–	–	< 5.00	31
N#Cc1c(-c2ccc(Cl)cc2)nc(Nc2cccc(F)c2)[nH]c1=O	–	–	< 5.00	0
COc1ccc(-c2nc(SCc3ccccc3)nc(N3CCC(C(=O)c4ccccc4)CC3)c2C#N)cc1	2	> 10	5.68	63
N#Cc1c(-c2ccc(Cl)cc2)nc(Nc2ccc(Cl)cc2)nc1N1CCCCC1	–	–	< 5.00	15
C=CCSc1nc(-c2ccc(OC)cc2)c(C#N)c(N2CCOCC2)n1	5	> 10	5.47	82
COc1ccc(-c2nc(SCc3ccc(Br)cc3)nc(N3CCOCC3)c2C#N)cc1	–	–	< 5.00	36
CCOc1nc(Nc2ccc(Cl)cc2)nc(-c2ccc(Cl)cc2)c1C#N	–	–	< 5.00	0
COc1ccc(-c2nc(SCCc3ccccc3)nc(N3CCOCC3)c2C#N)cc1	9	> 10	5.41	62
CCOc1nc(SCc2ccccc2)nc(-c2ccc(OC)cc2)c1C#N	–	–	< 5.00	46
N#Cc1c(-c2cccc(Cl)c2)nc(Nc2ccc(Cl)cc2)[nH]c1=O	–	–	< 5.00	14
N#Cc1c(-c2ccc(Cl)cc2)nc(SCc2ccccc2)nc1N1CCOCC1	5	> 10	5.08	63
Cc1ccc(Nc2nc(-c3ccc(Cl)cc3)c(C#N)c(N3CCCCC3)n2)cc1	–	–	< 5.00	0
COc1nc(Nc2ccc(Cl)cc2)nc(-c2ccc(Cl)cc2)c1C#N	–	–	< 5.00	0
CCCn1c(SCc2ccccc2)nc(-c2cccc(Cl)c2)c(C#N)c1=O	–	–	< 5.00	9
CCn1c(SCc2ccccc2)nc(-c2ccc(OC)cc2)c(C#N)c1=O	–	–	< 5.00	12
N#Cc1c(-c2ccc(Cl)cc2)nc(SCc2ccccc2)n(Cc2ccccc2)c1=O	–	–	< 5.00	14
CCCOc1nc(Nc2ccc(Cl)cc2)nc(-c2ccccc2)c1C#N	–	–	< 5.00	44
CC(C)Nc1nc(Nc2ccc(Cl)cc2)nc(-c2ccc(Cl)cc2)c1C#N	–	–	< 5.00	0
N#Cc1c(-c2ccc(Cl)cc2)nc(Nc2ccc(Cl)cc2)nc1N1CCOCC1	–	–	< 5.00	45
N#Cc1c(-c2ccc(Cl)cc2)nc(SCc2ccccc2)nc1N1CCCC(C(N)=O)C1 (centres undefined)	–	–	< 5.00	64
CCc1cccc(Nc2nc(-c3ccc(Cl)cc3)c(C#N)c(=O)[nH]2)c1	–	–	< 5.00	33
COc1ccc(-c2nc(SCc3ccccc3)nc(NCCc3ccccc3)c2C#N)cc1	–	–	< 5.00	11
CC(C)Nc1nc(SCc2ccccc2)nc(-c2ccc(Cl)cc2)c1C#N	–	–	< 5.00	48
Cn1c(SCc2ccccc2)nc(-c2cccc(Cl)c2)c(C#N)c1=O	–	–	< 5.00	7
CCn1c(SCc2ccccc2)nc(-c2ccc(Cl)cc2)c(C#N)c1=O	–	–	< 5.00	5
CC(C)Nc1nc(Nc2ccc(Cl)cc2)nc(-c2ccccc2)c1C#N	–	–	5.24	72

SMILES	inhibition at 48 h, 10 µM [1] [%]	CC50 at 48 h [2] [µM]	pIC50 [3]	inhibition at 10 µM [4] [%]
Cc1ccc(Nc2nc(-c3ccc(Cl)cc3)c(C#N)c(=O)[nH]2)cc1	–	–	< 5.00	20
N#Cc1c(OCc2ccccc2)nc(SCc2ccccc2)nc1-c1ccc(Cl)cc1	–	–	< 5.00	22
COc1ccc(-c2nc(SCc3ccccc3)nc(N3CCSCC3)c2C#N)cc1	–	–	< 5.00	13
COc1ccc(-c2nc(SC)nc(N3CCOCC3)c2C#N)cc1	6	> 10	5.31	80
N#Cc1c(-c2ccc(Cl)cc2)nc(Nc2ccc(Cl)cc2)[nH]c1=O	–	–	< 5.00	18
CCOc1nc(SCc2ccccc2)nc(-c2ccc(Cl)cc2)c1C#N	–	–	< 5.00	13
N#Cc1c(NC2CCCCC2)nc(Nc2ccc(Cl)cc2)nc1-c1ccc(Cl)cc1	–	–	< 5.00	1
COc1ccc(-c2nc(SCc3ccccc3)nc(N3CCC(C)CC3)c2C#N)cc1	–	–	< 5.00	35
N#Cc1c(-c2ccccc2)nc(Nc2ccc(Cl)cc2)[nH]c1=O	–	–	< 5.00	0
COc1ccc(-c2nc(SCc3ccccc3)nc(N3CCC(Cc4ccccc4)CC3)c2C#N)cc1	–	–	< 5.00	31
CCOc1nc(Nc2ccc(Cl)cc2)nc(-c2ccccc2)c1C#N	–	–	< 5.00	38
Cc1ccc(Nc2nc(-c3ccccc3)c(C#N)c(=O)[nH]2)cc1	–	–	< 5.00	11
CCCCSc1nc(-c2ccc(OC)cc2)c(C#N)c(N2CCOCC2)n1	13	> 10	5.64	67
COc1nc(SCc2ccccc2)nc(-c2ccc(Cl)cc2)c1C#N	–	–	< 5.00	10
COc1ccc(-c2nc(Nc3ccc(Cl)cc3)[nH]c(=O)c2C#N)cc1	–	–	< 5.00	0
N#Cc1c(-c2ccc(Cl)cc2)nc(SCc2ccccc2)nc1N1CCC(Cc2ccccc2)CC1	–	–	< 5.00	17
COc1ccc(-c2nc(SCc3ccccc3)n(C)c(=O)c2C#N)cc1	–	–	< 5.00	5
N#Cc1c(-c2ccc(Cl)cc2)nc(SCc2ccccc2)nc1N1CCC(C(N)=O)CC1	19	> 10	5.19	57
N#Cc1c(-c2ccc(Cl)cc2)nc(SCc2ccccc2)nc1N1CCC(C(=O)c2ccccc2)CC1	6	> 10	5.01	55
Cn1c(SCc2ccccc2)nc(-c2ccc(Cl)cc2)c(C#N)c1=O	–	–	< 5.00	0
COc1ccc(-c2nc(SCc3ccccc3)nc(N3CCC(C(N)=O)CC3)c2C#N)cc1	12	> 10	5.31	73
CCOc1nc(SCc2ccccc2)nc(-c2cccc(Cl)c2)c1C#N	–	–	< 5.00	10
N#Cc1c(-c2ccc(Cl)cc2)nc(Nc2ccccc2)[nH]c1=O	–	–	< 5.00	8
N#Cc1c(NC2CCCCC2)nc(SCc2ccccc2)nc1-c1ccc(Cl)cc1	0	> 10	5.19	56
Cc1ccc(Nc2nc(-c3ccccc3)c(C#N)c(N3CCCCC3)n2)cc1	10	> 10	5.37	88
N#Cc1c(OCc2ccccc2)nc(Nc2ccc(Cl)cc2)nc1-c1ccc(Cl)cc1	–	–	< 5.00	26
N#Cc1c(-c2ccccc2)nc(Nc2ccc(Cl)cc2)nc1N1CCCCC1	9	> 10	5.21	70
